Results of several laboratories.
Compare with care: the assays were run in different laboratories.
Target: Casein kinase I isoform delta (CSNK1D, Homo sapiens, UniProt P48730)

SMILES | effect on | technique | tested at | remaining binding [%]
Cc1cc(C)c(-n2ccn3nc(-c4cccnc4)cc23)cc1NC(=O)c1cc(C#N)cc(S(F)(F)(F)(F)F)c1 | cell-free assay | competition with immobilised ligand | 0.1 µM | 100
O=C(Nc1c[nH]nc1C(=O)NC1CCNCC1)c1cc(F)cc(F)c1 | binding | competition with immobilised ligand | 1 µM | 95
CC1CCCN1c1nccc(-c2cnn3ncccc23)n1 (stereo not drawn) | binding |  | 1 µM | 100
C=CC(=O)N1CCC(C(=O)NCC(=O)N2CCN(c3nc(-c4cnc(N)nc4C(F)F)nc(N4CCOCC4)n3)CC2)CC1 | binding | competition with immobilised ligand | 1 µM | 100
CN(C)CC#Cc1ccc(OCCCc2sc(N3CCc4cccc(C(=O)Nc5nc6ccccc6s5)c4C3)nc2C(=O)O)c(F)c1 | cell-free assay | competition with immobilised ligand | 1 µM | 95
CNC(=O)[C@@H]1CC[C@@H](n2c(-c3ccc4cnccc4c3)nc3ccc(C(=O)NCc4cccc(C(N)=O)c4)cc32)C1 | binding | competition with immobilised ligand | 1 µM | 100
O=C(NCCCN1CCOCC1)c1ccc(Nc2nccc(-c3cc4ccccc4s3)n2)cc1 | binding | competition with immobilised ligand | 1 µM | 92
N#Cc1ccccc1CSc1nnc2c(n1)[nH]c1ccccc12 | binding | competition with immobilised ligand | 10 µM | 86
CN(C)c1ncc(F)c(-c2cnn3ncccc23)n1 | binding |  | 1 µM | 100
Nc1ncc2c(n1)-c1c([nH]c3ccc(C#CC4CC4)cc13)CCCC2 | binding | competition with immobilised ligand | 1 µM | 91
CN(CCCC(F)(F)F)c1nccc(-c2cnn3ncccc23)n1 | binding |  | 1 µM | 100
CN(C(=O)c1ccccc1)c1cc(N(C)c2ccc3c(c2)CCc2ccc(C(=O)NCCN4CCOCC4)cc2C3=O)ccc1F | cell-free assay | competition with immobilised ligand | 1 µM | 100
CN(C)c1nccc(-c2cnn3ncccc23)n1 | binding |  | 1 µM | 62
CCOCCn1cc(C(=O)Nc2ccc(-n3nc(-c4cccnc4)cc3C(F)(F)F)cn2)ccc1=O | cell-free assay | competition with immobilised ligand | 1 µM | 100
O=C(NCCCN1CCOCC1)c1ccc(Nc2ncc(Cl)c(-c3ccc(Cl)s3)n2)cc1 | binding | competition with immobilised ligand | 1 µM | 100
CC(C)(C)c1ccc(-c2nc(CBr)nn2-c2cccc(O)c2)cc1 | cell-free assay | competition with immobilised ligand | 10 µM | 82
O=C(Nc1cccnn1)N1CCC(=Cc2cccc(Oc3ccc(C(F)(F)F)cn3)c2)CC1 | cell-free assay | competition with immobilised ligand | 1 µM | 100
O=C(c1ccc(Nc2ncc(Cl)c(-c3ccc(Cl)s3)n2)cc1)N1CCC(N2CCCC2)CC1 | binding | competition with immobilised ligand | 1 µM | 100
C[C@H]1CCN(c2nccc(-c3cnn4ncccc34)n2)C1 | binding |  | 1 µM | 71
COc1cnc(Nc2cccc(S(N)(=O)=O)c2)nc1N1CCN(c2ccccc2)CC1 | binding | competition with immobilised ligand | 1 µM | 97
CC(=O)C1=C(C)N(c2cccc(C(F)(F)F)c2)C(=O)N[C@@H]1c1ccc(C#N)nc1 | cell-free assay | competition with immobilised ligand | 1 µM | 100
N[C@@H]1CCN(c2nccc(-c3cnn4ncccc34)n2)C1 | binding |  | 1 µM | 14
FC(F)(F)Oc1cccc(-c2cnc3ccc(-c4ccncc4)nn23)c1 | cell-free assay | competition with immobilised ligand | 5 µM | 56
COc1ccc2c(c1)O[C@H](c1ccc(OC)c(OC)c1)C[C@@H]2NC(=O)C1(c2ccc3c(c2)OC(F)(F)O3)CC1 | cell-free assay | competition with immobilised ligand | 1 µM | 92
